Measured values reported in ChEMBL document CHEMBL1944514, “Fluorescence detection of single nucleotide polymorphisms using nucleic acid probe containing tricyclic base-linked acyclonucleoside” (Bioorg Med Chem Lett, 2012).
Calls of active or inactive are those of the source. The rule behind the calls is not given here.

Experiments:
Format in all cases: nucleic-acid assay
[1] = test system: Nucleic Acid; assay: Binding affinity to 3'-r(CUUCCAGUUACAUAGAGA)-5' RNA assessed as fluorescence quenching measured post UV-irradiation by visual analysis
Summary of the method: (§1)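 Solutions of the N-containing probe/RNA target duplex in Tm buffer were irradiated with a handheld UV lamp at 254, 302 or 365 nm. The emitted colour was judged by eye from photographs.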

[2] = test system: Nucleic Acid; assay: Binding affinity to 3'-r(CUUCCAGUUUCAUAGAGA)-5' RNA assessed as change in melting temperature by spectrophotometry
[3] = test system: Nucleic Acid; assay: Binding affinity to 3'-r(CUUCCAGUUCCAUAGAGA)-5' RNA assessed as fluorescence quenching by spectrophotometry
[4] = test system: Nucleic Acid; assay: Binding affinity to 3'-r(CUUCCAGUUGCAUAGAGA)-5' RNA assessed as fluorescence quenching by spectrophotometry
[5] = test system: Nucleic Acid; assay: Binding affinity to 3'-r(CUUCCAGUUGCAUAGAGA)-5' RNA assessed as change in melting temperature by spectrophotometry
[6] = test system: Nucleic Acid; assay: Binding affinity to 3'-r(CUUCCAGUUUCAUAGAGA)-5' RNA assessed as fluorescence quenching by spectrophotometry
[7] = test system: Nucleic Acid; assay: Binding affinity to 3'-r(CUUCCAGUUCCAUAGAGA)-5' RNA assessed as change in melting temperature by spectrophotometry
[8] = test system: Nucleic Acid; assay: Binding affinity to 3'-r(CUUCCAGUUACAUAGAGA)-5' RNA assessed as change in melting temperature by spectrophotometry
[9] = test system: Nucleic Acid; assay: Binding affinity to 3'-r(CUUCCAGUUACAUAGAGA)-5' RNA assessed as fluorescence quenching by spectrophotometry
[10] = test system: Nucleic Acid; assay: Binding affinity to 3'-r(CUUCCAGUUUCAUAGAGA)-5' RNA assessed as fluorescence quenching measured post UV-irradiation by visual analysis; summary of the method: as §1

Row | SMILES | Activity [1] | ΔTm [2] [°C] | Activity [3] | Activity [4] | ΔTm [5] [°C] | Activity [6] | ΔTm [7] [°C] | Activity [8] | Activity [9] | Activity [10] | Activity [5] | ΔTm [8] [°C] | Activity [2]
1 | Cc1cn([C@H]2C[C@H](OP(=O)(O)OC[C@H]3O[C@@H](n4ccc(N)nc4=O)C[C@@H]3OP(=O)(O)OC[C@H]3O[C@@H](n4cnc5c(N)ncnc54)C[C@@H]3OP(=O)(O)OC[C@H]3O[C@@H](n4cnc5c(N)ncnc54)C[C@@H]3OP(=O)(O)OC[C@H]3O[C@@H](n4cc(C)c(=O)[nH]c4=O)C[C@@H]3OP(=O)(O)OC[C@H](Cn3cnc4cc5c(N)nc(N)nc5nc43)OP(=O)(O)OC[C@H]3O[C@@H](n4cnc5c(=O)[nH]c(N)nc54)C[C@@H]3OP(=O)(O)CC[C@H]3O[C@@H](n4cc(C)c(=O)[nH]c4=O)C[C@@H]3OP(=O)(O)OC[C@H]3O[C@@H](n4cnc5c(N)ncnc54)C[C@@H]3OP(=O)(O)OC[C@H]3O[C@@H](n4cc(C)c(=O)[nH]c4=O)C[C@@H]3OP(=O)(O)OC[C@H]3O[C@@H](n4ccc(N)nc4=O)C[C@@H]3OP(=O)(O)OC[C@H]3O[C@@H](n4cc(C)c(=O)[nH]c4=O)C[C@@H]3OP(=O)(O)OC[C@H]3O[C@@H](n4ccc(N)nc4=O)C[C@@H]3OP(=O)(O)OC[C@H]3O[C@@H](n4cc(C)c(=O)[nH]c4=O)C[C@@H]3O)[C@@H](COP(=O)(O)O[C@H]3C[C@H](n4cnc5c(=O)[nH]c(N)nc54)O[C@@H]3COP(=O)(O)O[C@H]3C[C@H](n4cnc5c(=O)[nH]c(N)nc54)O[C@@H]3COP(=O)(O)O[C@H]3C[C@H](n4cnc5c(N)ncnc54)O[C@@H]3COP(=O)(O)O[C@H]3C[C@H](n4cnc5c(N)ncnc54)O[C@@H]3COP(=O)(O)O[C@H]3C[C@H](n4cnc5c(=O)[nH]c(N)nc54)O[C@@H]3CO)O2)c(=O)nc1N | inactive | 1 | Active | Active | -0.9 | Active | -0.8 | inactive | inactive | Active |  |  | 
2 | Cc1cn([C@H]2C[C@H](OP(=O)(O)OC[C@H]3O[C@@H](n4ccc(N)nc4=O)C[C@@H]3OP(=O)(O)OC[C@H]3O[C@@H](n4cnc5c(N)ncnc54)C[C@@H]3OP(=O)(O)OC[C@H]3O[C@@H](n4cnc5c(N)ncnc54)C[C@@H]3OP(=O)(O)OC[C@H]3O[C@@H](n4ccc(N)nc4=O)C[C@@H]3OP(=O)(O)OC[C@H](Cn3cnc4cc5c(N)nc(N)nc5nc43)OP(=O)(O)OC[C@H]3O[C@@H](n4cnc5c(=O)[nH]c(N)nc54)C[C@@H]3OP(=O)(O)CC[C@H]3O[C@@H](n4cc(C)c(=O)[nH]c4=O)C[C@@H]3OP(=O)(O)OC[C@H]3O[C@@H](n4cnc5c(N)ncnc54)C[C@@H]3OP(=O)(O)OC[C@H]3O[C@@H](n4cc(C)c(=O)[nH]c4=O)C[C@@H]3OP(=O)(O)OC[C@H]3O[C@@H](n4ccc(N)nc4=O)C[C@@H]3OP(=O)(O)OC[C@H]3O[C@@H](n4cc(C)c(=O)[nH]c4=O)C[C@@H]3OP(=O)(O)OC[C@H]3O[C@@H](n4ccc(N)nc4=O)C[C@@H]3OP(=O)(O)OC[C@H]3O[C@@H](n4cc(C)c(=O)[nH]c4=O)C[C@@H]3O)[C@@H](COP(=O)(O)O[C@H]3C[C@H](n4cnc5c(=O)[nH]c(N)nc54)O[C@@H]3COP(=O)(O)O[C@H]3C[C@H](n4cnc5c(=O)[nH]c(N)nc54)O[C@@H]3COP(=O)(O)O[C@H]3C[C@H](n4cnc5c(N)ncnc54)O[C@@H]3COP(=O)(O)O[C@H]3C[C@H](n4cnc5c(N)ncnc54)O[C@@H]3COP(=O)(O)O[C@H]3C[C@H](n4cnc5c(=O)[nH]c(N)nc54)O[C@@H]3CO)O2)c(=O)nc1N |  | -1.1 | Active | inactive |  | Active | -3.2 |  | Active |  | inactive | -3.9 | 
3 | Cc1cn([C@H]2C[C@H](OP(=O)(O)OC[C@H]3O[C@@H](n4ccc(N)nc4=O)C[C@@H]3OP(=O)(O)OC[C@H]3O[C@@H](n4cnc5c(N)ncnc54)C[C@@H]3OP(=O)(O)OC[C@H]3O[C@@H](n4cnc5c(N)ncnc54)C[C@@H]3OP(=O)(O)OC[C@H]3O[C@@H](n4cnc5c(N)ncnc54)C[C@@H]3OP(=O)(O)OC[C@H](Cn3cnc4cc5c(N)nc(N)nc5nc43)OP(=O)(O)OC[C@H]3O[C@@H](n4cnc5c(=O)[nH]c(N)nc54)C[C@@H]3OP(=O)(O)CC[C@H]3O[C@@H](n4cc(C)c(=O)[nH]c4=O)C[C@@H]3OP(=O)(O)OC[C@H]3O[C@@H](n4cnc5c(N)ncnc54)C[C@@H]3OP(=O)(O)OC[C@H]3O[C@@H](n4cc(C)c(=O)[nH]c4=O)C[C@@H]3OP(=O)(O)OC[C@H]3O[C@@H](n4ccc(N)nc4=O)C[C@@H]3OP(=O)(O)OC[C@H]3O[C@@H](n4cc(C)c(=O)[nH]c4=O)C[C@@H]3OP(=O)(O)OC[C@H]3O[C@@H](n4ccc(N)nc4=O)C[C@@H]3OP(=O)(O)OC[C@H]3O[C@@H](n4cc(C)c(=O)[nH]c4=O)C[C@@H]3O)[C@@H](COP(=O)(O)O[C@H]3C[C@H](n4cnc5c(=O)[nH]c(N)nc54)O[C@@H]3COP(=O)(O)O[C@H]3C[C@H](n4cnc5c(=O)[nH]c(N)nc54)O[C@@H]3COP(=O)(O)O[C@H]3C[C@H](n4cnc5c(N)ncnc54)O[C@@H]3COP(=O)(O)O[C@H]3C[C@H](n4cnc5c(N)ncnc54)O[C@@H]3COP(=O)(O)O[C@H]3C[C@H](n4cnc5c(=O)[nH]c(N)nc54)O[C@@H]3CO)O2)c(=O)nc1N |  |  | Active | Active | -2.1 | inactive | -2 |  | Active |  |  | -2.3 | inactive
4 | Cc1cn([C@H]2C[C@H](OP(=O)(O)OC[C@H]3O[C@@H](n4ccc(N)nc4=O)C[C@@H]3OP(=O)(O)OC[C@H]3O[C@@H](n4cnc5c(N)ncnc54)C[C@@H]3OP(=O)(O)OC[C@H]3O[C@@H](n4cnc5c(N)ncnc54)C[C@@H]3OP(=O)(O)OC[C@H](Cn3cnc4cc5c(N)nc(N)nc5nc43)OP(=O)(O)OC[C@H]3O[C@@H](n4ccc(N)nc4=O)C[C@@H]3OP(=O)(O)OC[C@H]3O[C@@H](n4cnc5c(=O)[nH]c(N)nc54)C[C@@H]3OP(=O)(O)CC[C@H]3O[C@@H](n4cc(C)c(=O)[nH]c4=O)C[C@@H]3OP(=O)(O)OC[C@H]3O[C@@H](n4cnc5c(N)ncnc54)C[C@@H]3OP(=O)(O)OC[C@H]3O[C@@H](n4cc(C)c(=O)[nH]c4=O)C[C@@H]3OP(=O)(O)OC[C@H]3O[C@@H](n4ccc(N)nc4=O)C[C@@H]3OP(=O)(O)OC[C@H]3O[C@@H](n4cc(C)c(=O)[nH]c4=O)C[C@@H]3OP(=O)(O)OC[C@H]3O[C@@H](n4ccc(N)nc4=O)C[C@@H]3OP(=O)(O)OC[C@H]3O[C@@H](n4cc(C)c(=O)[nH]c4=O)C[C@@H]3O)[C@@H](COP(=O)(O)O[C@H]3C[C@H](n4cnc5c(=O)[nH]c(N)nc54)O[C@@H]3COP(=O)(O)O[C@H]3C[C@H](n4cnc5c(=O)[nH]c(N)nc54)O[C@@H]3COP(=O)(O)O[C@H]3C[C@H](n4cnc5c(N)ncnc54)O[C@@H]3COP(=O)(O)O[C@H]3C[C@H](n4cnc5c(N)ncnc54)O[C@@H]3COP(=O)(O)O[C@H]3C[C@H](n4cnc5c(=O)[nH]c(N)nc54)O[C@@H]3CO)O2)c(=O)nc1N |  | -5.4 | Active | inactive |  | Active | -6.5 |  | Active |  | inactive | -6 | 
5 | Cc1cn([C@H]2C[C@H](OP(=O)(O)OC[C@H]3O[C@@H](n4ccc(N)nc4=O)C[C@@H]3OP(=O)(O)OC[C@H]3O[C@@H](n4cnc5c(N)ncnc54)C[C@@H]3OP(=O)(O)OC[C@H]3O[C@@H](n4cnc5c(N)ncnc54)C[C@@H]3OP(=O)(O)OC[C@H](Cn3cnc4cc5c(N)nc(N)nc5nc43)OP(=O)(O)OC[C@H]3O[C@@H](n4cc(C)c(=O)[nH]c4=O)C[C@@H]3OP(=O)(O)OC[C@H]3O[C@@H](n4cnc5c(=O)[nH]c(N)nc54)C[C@@H]3OP(=O)(O)CC[C@H]3O[C@@H](n4cc(C)c(=O)[nH]c4=O)C[C@@H]3OP(=O)(O)OC[C@H]3O[C@@H](n4cnc5c(N)ncnc54)C[C@@H]3OP(=O)(O)OC[C@H]3O[C@@H](n4cc(C)c(=O)[nH]c4=O)C[C@@H]3OP(=O)(O)OC[C@H]3O[C@@H](n4ccc(N)nc4=O)C[C@@H]3OP(=O)(O)OC[C@H]3O[C@@H](n4cc(C)c(=O)[nH]c4=O)C[C@@H]3OP(=O)(O)OC[C@H]3O[C@@H](n4ccc(N)nc4=O)C[C@@H]3OP(=O)(O)OC[C@H]3O[C@@H](n4cc(C)c(=O)[nH]c4=O)C[C@@H]3O)[C@@H](COP(=O)(O)O[C@H]3C[C@H](n4cnc5c(=O)[nH]c(N)nc54)O[C@@H]3COP(=O)(O)O[C@H]3C[C@H](n4cnc5c(=O)[nH]c(N)nc54)O[C@@H]3COP(=O)(O)O[C@H]3C[C@H](n4cnc5c(N)ncnc54)O[C@@H]3COP(=O)(O)O[C@H]3C[C@H](n4cnc5c(N)ncnc54)O[C@@H]3COP(=O)(O)O[C@H]3C[C@H](n4cnc5c(=O)[nH]c(N)nc54)O[C@@H]3CO)O2)c(=O)nc1N |  | -1.8 | Active | inactive | -1.9 | Active | -3.5 | inactive | inactive |  |  |  | 
